ChEMBL document CHEMBL5058577, “EUbOPEN Chemogenomics Library 2 (Multiplex)” (2022)

Tested on: Fibroblast
Experiment: Multiplex assay against human fibroblast
Assay type: toxicity, cell-based
Procedure, shortened: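 Live cells carried four stains from seeding: Hoechst33342, BioTracker Green Microtubule Cytoskeleton Dye, MitoTracker Red and Annexin V Alexa Fluor 680. They were imaged on a CQ1 microscope at 37°C and 5% CO2 after compound addition. Using CellPathfinder machine-learning gating, cells were split into Hoechst high-intensity objects or normal cells, normal cells into healthy, pyknosed or fragmented nuclei, and pyknosed cells into mitotic or apoptotic; tubulin, mitochondrial-mass and membrane-permeability phenotypes are per cents of healthy-nucleus cells.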

[1] = 12 h, 1 µM, compound concentration 1 uM, replicate 1
[2] = 12 h, 1 µM, compound concentration 1 uM, replicate 2
[3] = 12 h, 10 µM, compound concentration 10 uM, replicate 1
[4] = 12 h, 10 µM, compound concentration 10 uM, replicate 2
[5] = 24 h, 1 µM, compound concentration 1 uM, replicate 1
[6] = 24 h, 1 µM, compound concentration 1 uM, replicate 2
[7] = 24 h, 10 µM, compound concentration 10 uM, replicate 1
[8] = 24 h, 10 µM, compound concentration 10 uM, replicate 2
[9] = 48 h, 1 µM, compound concentration 1 uM, replicate 1
[10] = 48 h, 1 µM, compound concentration 1 uM, replicate 2
[11] = 48 h, 10 µM, compound concentration 10 uM, replicate 1
[12] = 48 h, 10 µM, compound concentration 10 uM, replicate 2

With `Cc1ccc(/C(=C\CN2CCCC2)c2ccccn2)cc1` [TRIPROLIDINE] as the molecule, how does the “Population Apoptotic (%)” value [1] read?
Its value is 52%.

And the “Population Fragmented Nuclei (%)” value [1]?
The value was 17%.

And the “Population Healthy Nuclei (%)” value [1]?
Its value is 64%.

What about the “Population Hoechst High Intensity Objects (%)” value [1] of the same molecule?
Its value is 3%.

And the “Population Membrane Permeable-Phenotype (%)” value [1]?
The value was 0%.

And the “Population Mitochondria Different-Phenotype (%)” value [1]?
The value was 9%.

And the “Population Mitotic Cells (%)” value [1]?
Its value is 47%.

What about the “Population Normal (%)” value [1] of the same molecule?
Its value is 96%.

And the “Population Pyknosed Nuclei (%)” value [1]?
Its value is 18%.

And the “Population Tubulin-Different-Phenotype (%)” value [1]?
Its value is 29%.

What about the “Total Cell Count” value [1] of the same molecule?
Its value is 119.

What about the “Population Apoptotic (%)” value [2] of the same molecule?
The value was 41%.

And the “Population Fragmented Nuclei (%)” value [2]?
Its value is 28%.

And the “Population Healthy Nuclei (%)” value [2]?
Its value is 45%.

What about the “Population Hoechst High Intensity Objects (%)” value [2] of the same molecule?
Its value is 4%.

And the “Population Membrane Permeable-Phenotype (%)” value [2]?
The value was 1%.

What about the “Population Mitotic Cells (%)” value [2] of the same molecule?
The value was 58%.

What about the “Population Normal (%)” value [2] of the same molecule?
Its value is 95%.

And the “Population Pyknosed Nuclei (%)” value [2]?
Its value is 25%.

And the “Population Tubulin-Different-Phenotype (%)” value [2]?
The value was 60%.

And the “Total Cell Count” value [2]?
The value was 127.

And the “Population Apoptotic (%)” value [3]?
The value was 57%.

What about the “Population Fragmented Nuclei (%)” value [3] of the same molecule?
The value was 14%.

What about the “Population Healthy Nuclei (%)” value [3] of the same molecule?
Its value is 64%.

And the “Population Hoechst High Intensity Objects (%)” value [3]?
Its value is 2%.

What about the “Population Membrane Permeable-Phenotype (%)” value [3] of the same molecule?
Its value is 0%.

What about the “Population Mitochondria Different-Phenotype (%)” value [3] of the same molecule?
Its value is 5%.

What about the “Population Mitotic Cells (%)” value [3] of the same molecule?
Its value is 42%.

And the “Population Normal (%)” value [3]?
Its value is 97%.

What about the “Population Pyknosed Nuclei (%)” value [3] of the same molecule?
The value was 20%.

And the “Population Tubulin-Different-Phenotype (%)” value [3]?
Its value is 44%.

What about the “Total Cell Count” value [3] of the same molecule?
Its value is 139.

And the “Population Apoptotic (%)” value [4]?
Its value is 50%.

What about the “Population Fragmented Nuclei (%)” value [4] of the same molecule?
The value was 26%.

What about the “Population Healthy Nuclei (%)” value [4] of the same molecule?
Its value is 52%.

What about the “Population Membrane Permeable-Phenotype (%)” value [4] of the same molecule?
Its value is 9%.

What about the “Population Mitochondria Different-Phenotype (%)” value [4] of the same molecule?
The value was 9%.

And the “Population Mitotic Cells (%)” value [4]?
The value was 50%.

What about the “Population Pyknosed Nuclei (%)” value [4] of the same molecule?
The value was 21%.

What about the “Population Tubulin-Different-Phenotype (%)” value [4] of the same molecule?
Its value is 59%.

What about the “Total Cell Count” value [4] of the same molecule?
The value was 141.

And the “Population Apoptotic (%)” value [5]?
The value was 43%.

And the “Population Fragmented Nuclei (%)” value [5]?
The value was 17%.

And the “Population Healthy Nuclei (%)” value [5]?
Its value is 69%.

What about the “Population Hoechst High Intensity Objects (%)” value [5] of the same molecule?
Its value is 4%.

And the “Population Membrane Permeable-Phenotype (%)” value [5]?
Its value is 1%.

And the “Population Mitochondria Different-Phenotype (%)” value [5]?
Its value is 3%.

And the “Population Mitotic Cells (%)” value [5]?
The value was 56%.

And the “Population Normal (%)” value [5]?
The value was 95%.

What about the “Population Pyknosed Nuclei (%)” value [5] of the same molecule?
Its value is 13%.

What about the “Population Tubulin-Different-Phenotype (%)” value [5] of the same molecule?
Its value is 23%.

And the “Total Cell Count” value [5]?
Its value is 128.

And the “Population Apoptotic (%)” value [6]?
The value was 46%.

What about the “Population Fragmented Nuclei (%)” value [6] of the same molecule?
The value was 29%.

What about the “Population Healthy Nuclei (%)” value [6] of the same molecule?
Its value is 43%.

And the “Population Hoechst High Intensity Objects (%)” value [6]?
Its value is 9%.

What about the “Population Membrane Permeable-Phenotype (%)” value [6] of the same molecule?
The value was 6%.

And the “Population Mitochondria Different-Phenotype (%)” value [6]?
Its value is 6%.

And the “Population Mitotic Cells (%)” value [6]?
Its value is 53%.

And the “Population Normal (%)” value [6]?
The value was 90%.

And the “Population Pyknosed Nuclei (%)” value [6]?
Its value is 27%.

And the “Population Tubulin-Different-Phenotype (%)” value [6]?
The value was 64%.

What about the “Total Cell Count” value [6] of the same molecule?
The value was 121.

And the “Population Apoptotic (%)” value [7]?
The value was 47%.

And the “Population Fragmented Nuclei (%)” value [7]?
Its value is 15%.

And the “Population Healthy Nuclei (%)” value [7]?
Its value is 68%.

What about the “Population Hoechst High Intensity Objects (%)” value [7] of the same molecule?
The value was 4%.

What about the “Population Membrane Permeable-Phenotype (%)” value [7] of the same molecule?
Its value is 0%.

What about the “Population Mitochondria Different-Phenotype (%)” value [7] of the same molecule?
Its value is 3%.

What about the “Population Mitotic Cells (%)” value [7] of the same molecule?
The value was 52%.

What about the “Population Normal (%)” value [7] of the same molecule?
Its value is 95%.

What about the “Population Pyknosed Nuclei (%)” value [7] of the same molecule?
The value was 15%.

What about the “Population Tubulin-Different-Phenotype (%)” value [7] of the same molecule?
The value was 41%.

What about the “Total Cell Count” value [7] of the same molecule?
Its value is 142.

What about the “Population Apoptotic (%)” value [8] of the same molecule?
The value was 58%.

And the “Population Fragmented Nuclei (%)” value [8]?
Its value is 29%.

And the “Population Healthy Nuclei (%)” value [8]?
The value was 52%.

What about the “Population Hoechst High Intensity Objects (%)” value [8] of the same molecule?
Its value is 2%.

What about the “Population Membrane Permeable-Phenotype (%)” value [8] of the same molecule?
Its value is 6%.

What about the “Population Mitochondria Different-Phenotype (%)” value [8] of the same molecule?
The value was 12%.

What about the “Population Mitotic Cells (%)” value [8] of the same molecule?
Its value is 41%.

What about the “Population Normal (%)” value [8] of the same molecule?
Its value is 97%.

And the “Population Pyknosed Nuclei (%)” value [8]?
The value was 17%.

What about the “Population Tubulin-Different-Phenotype (%)” value [8] of the same molecule?
The value was 62%.

And the “Total Cell Count” value [8]?
Its value is 141.

And the “Population Apoptotic (%)” value [9]?
The value was 54%.

And the “Population Fragmented Nuclei (%)” value [9]?
Its value is 26%.

And the “Population Healthy Nuclei (%)” value [9]?
Its value is 65%.

And the “Population Hoechst High Intensity Objects (%)” value [9]?
The value was 3%.

And the “Population Membrane Permeable-Phenotype (%)” value [9]?
The value was 1%.

And the “Population Mitochondria Different-Phenotype (%)” value [9]?
The value was 2%.

And the “Population Mitotic Cells (%)” value [9]?
The value was 45%.

And the “Population Normal (%)” value [9]?
The value was 96%.

And the “Population Pyknosed Nuclei (%)” value [9]?
Its value is 8%.

And the “Population Tubulin-Different-Phenotype (%)” value [9]?
The value was 31%.

And the “Total Cell Count” value [9]?
The value was 135.

And the “Population Apoptotic (%)” value [10]?
Its value is 52%.

And the “Population Fragmented Nuclei (%)” value [10]?
The value was 29%.

And the “Population Healthy Nuclei (%)” value [10]?
Its value is 48%.

And the “Population Hoechst High Intensity Objects (%)” value [10]?
The value was 7%.

And the “Population Membrane Permeable-Phenotype (%)” value [10]?
The value was 7%.

What about the “Population Mitochondria Different-Phenotype (%)” value [10] of the same molecule?
Its value is 10%.

What about the “Population Mitotic Cells (%)” value [10] of the same molecule?
Its value is 48%.

And the “Population Normal (%)” value [10]?
The value was 92%.

And the “Population Pyknosed Nuclei (%)” value [10]?
The value was 21%.

What about the “Population Tubulin-Different-Phenotype (%)” value [10] of the same molecule?
The value was 57%.

What about the “Total Cell Count” value [10] of the same molecule?
The value was 124.

What about the “Population Apoptotic (%)” value [11] of the same molecule?
Its value is 38%.

And the “Population Fragmented Nuclei (%)” value [11]?
The value was 20%.

And the “Population Healthy Nuclei (%)” value [11]?
The value was 69%.

What about the “Population Hoechst High Intensity Objects (%)” value [11] of the same molecule?
Its value is 7%.

And the “Population Membrane Permeable-Phenotype (%)” value [11]?
Its value is 1%.

What about the “Population Mitochondria Different-Phenotype (%)” value [11] of the same molecule?
Its value is 6%.

What about the “Population Mitotic Cells (%)” value [11] of the same molecule?
Its value is 61%.

And the “Population Normal (%)” value [11]?
Its value is 92%.

What about the “Population Pyknosed Nuclei (%)” value [11] of the same molecule?
The value was 9%.

What about the “Population Tubulin-Different-Phenotype (%)” value [11] of the same molecule?
The value was 35%.

And the “Total Cell Count” value [11]?
The value was 142.

What about the “Population Apoptotic (%)” value [12] of the same molecule?
Its value is 42%.

And the “Population Fragmented Nuclei (%)” value [12]?
Its value is 32%.

What about the “Population Healthy Nuclei (%)” value [12] of the same molecule?
Its value is 56%.

What about the “Population Hoechst High Intensity Objects (%)” value [12] of the same molecule?
Its value is 5%.

What about the “Population Membrane Permeable-Phenotype (%)” value [12] of the same molecule?
Its value is 5%.

And the “Population Mitochondria Different-Phenotype (%)” value [12]?
The value was 9%.

What about the “Population Mitotic Cells (%)” value [12] of the same molecule?
The value was 57%.

And the “Population Normal (%)” value [12]?
The value was 94%.

And the “Population Pyknosed Nuclei (%)” value [12]?
Its value is 10%.

What about the “Population Tubulin-Different-Phenotype (%)” value [12] of the same molecule?
The value was 54%.

And the “Total Cell Count” value [12]?
The value was 140.
